RGS4 block – inhibitors of human RGS4; P49798; HEK293 M3R/RGS4 inducible, Fluo-4 calcium flux; active compounds read high; triggered by carbachol at its EC20; B-score at 10 µM; 310,000 tested, 0.45% active;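 active = B-score, a plate-corrected calcium signal, over three deviations above library mean, with baseline fluorescence within five deviations of library mean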;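 also: RGS4 expression induced by doxycycline in cells with stable M3 receptor; B-score is computed from the integrated fluorescence ratio over baseline after carbachol; higher B-score means a larger calcium signal and so more RGS4 inhibition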
MrgX1 antag – human MrgX1 receptor antagonism, primary screen; Q96LB2; MRGX1-HEK293 calcium flux, Fluo-4, BAM8-22 antagonism; active compounds read low; B-score at 10 µM; 310,000 tested, 1.3% active; AID 588676;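 active = calcium-response B-score plate-corrected more than 3 library SD below zero, starting fluorescence within 5 deviations, no agonist response on first addition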;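 also: peak minus trough fluorescence over baseline after final BAM8-22 challenge near maximal dose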
Target sequence (Q96LB2 whole entry, looked up): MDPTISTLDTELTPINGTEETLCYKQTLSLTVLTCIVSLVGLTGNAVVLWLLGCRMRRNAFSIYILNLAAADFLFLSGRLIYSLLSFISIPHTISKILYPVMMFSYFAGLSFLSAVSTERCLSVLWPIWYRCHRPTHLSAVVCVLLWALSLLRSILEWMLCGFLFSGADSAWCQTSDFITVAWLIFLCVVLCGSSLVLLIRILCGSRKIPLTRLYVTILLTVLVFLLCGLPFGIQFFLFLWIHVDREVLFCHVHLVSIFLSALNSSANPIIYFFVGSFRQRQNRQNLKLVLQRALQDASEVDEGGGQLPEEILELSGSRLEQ
RGS4 act – RGS4 potentiation or activation; HEK293 M3R/inducible RGS4, carbachol calcium flux Fluo4; active compounds read low; B-score at 10 µM; 310,000 tested, 0.92% active; AID 463111;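 active = B-score of the integrated calcium signal more than 4 SD below the library mean, with starting fluorescence not abnormally high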;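 also: negative B-score means reduced calcium response which marks RGS4 activation or potentiation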
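System – HEK293 FlpIn-TREx cells, stable M3R, doxycycline-inducible RGS4 · Reagent – ECmax carbachol challenge · Times – compound preincubation 20 min at room temperature before agonist · Technique – Fluo4 fluorescence kinetic imaging of calcium · Measure – B score of integrated Fluo4 ratio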
MrgX1 allo act – human MrgX1 positive allosteric modulation, primary screen; Q96LB2; MrgX1-HEK293, Fluo-4 calcium flux, FDSS; active compounds read high; B-score at 10 µM; 310,000 tested, 0.63% active; AID 588675;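 active = plate-corrected calcium response at least 3 library SD above typical, normal starting fluorescence, not activating the receptor alone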;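 also: compound read alongside a low EC10 to EC30 dose of BAM8-22 agonist; peak minus trough fluorescence over baseline measured at the second addition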
MrgX1 ag – activates human MrgX1 receptor signaling | B-score at 10 µM | 310,000 tested, 0.44% active | Q96LB2 | MrgX1-HEK293 cells, Fluo-4 calcium fluorescence, agonist mode; active compounds read high;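 active = calcium response B-score plate-corrected fluorescence ratio at least 3 library SD, with starting fluorescence B-score inside 5 SD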
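Assay system: stable human MrgX1 HEK293 cell line. Quantity: 15,000 cells per well. Schedule: cells plated overnight, dye loaded 0.5 h 37 °C, 0.5 h room temperature. Detection: Fluo-4 NW calcium-flux fluorescence, kinetic read. Read-out basis: peak-minus-minimum fluorescence over baseline, converted to B scores. Control set: positive and negative control wells on each plate.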
MrgX1 ag reconf – human MrgX1 agonism, re-confirmation screen; MrgX1-HEK293, Fluo-4 calcium fluorescence, FDSS; 600 tested, 78% active; activation, % at 10 µM; shares compounds with MrgX1 ag;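 active = calcium signal rise, corrected for plate position, at least 3 library SD high, with starting brightness within 5 such deviations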
HEK293 Ca flux – MrgX1 antagonist counter-screen hit in parental HEK293 cells. shares compounds with MrgX1 antag. Fluo-4 calcium fluorescence, FDSS. fluorescence ratio F(max-min)/F0 at 10 µM. 4,000 tested, 2% active. AID 624111;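 active = duplicate-averaged calcium fluorescence ratio at least three times the standard deviation of buffer wells, a nonspecific response in parental cells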
HEK293 Ca counter – MrgX1 allosteric activator counter-screen hit in parental HEK293 cells | shares compounds with MrgX1 antag | parental HEK293 calcium flux, Fluo-4 fluorescence ratio; active compounds read high | fluorescence ratio F(max-min)/F0 at 10 µM | 4,000 tested, 0.4% active | AID 624114;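 active = calcium fluorescence ratio, averaged over duplicates, at least 3 SD of the buffer-well ratio, meaning a nonspecific response in receptor-free cells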;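 also: untransfected parental HEK293 lacking MrgX1 used as counterscreen for MrgX1 allosteric activators; fluorescence change taken during the second addition on a kinetic imager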
HEK293 Ca cntr2 – counter-screen for MrgX1 activators: effect in parental HEK293 cells. shares compounds with MrgX1 antag. Fluo-4 calcium fluorescence (FDSS); active compounds read high. fluorescence ratio F(max-min)/F0 at 10 µM. 4,000 tested, 8.7% active;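 active = calcium fluorescence ratio at least three times the spread of buffer wells, meaning a non-specific response in parental cells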
* marks the source's active call; other numbers are inactive results; i = inactive; nt = not tested or not shown. The list is not random: actives were taken first. Their share in the collection is about 3.5%.

SMILES	RGS4 block	MrgX1 antag	RGS4 act	MrgX1 allo act	MrgX1 ag	MrgX1 ag reconf	HEK293 Ca flux	HEK293 Ca counter	HEK293 Ca cntr2
O=C(CCC1CCCC1)c1c(O)c2ccccc2oc1=O	i	i	i	i	87*	564%*	i	i	111*
Cc1oc2cc3oc(=O)c(CCC(=O)NC4CC4)c(C)c3cc2c1C	i	i	i	i	i	nt	nt	nt	nt
O=C1NC(Nc2ccccn2)(C(F)(F)F)C(=O)N1c1ccc(F)cc1 (configuration not stated)	i	i	i	i	32*	207%*	i	i	54*
O=C(N/N=C/c1ccc([N+](=O)[O-])o1)C(=O)Nc1ccc(C(=O)O)cc1	i	i	i	i	i	nt	nt	nt	nt
Cc1c2ccccc2nc2c(F)c(NCCO)c(F)c(F)c12	i	i	i	i	30*	i	0.12*	i	i
Cc1cc(NC(=S)Nc2ccccc2)ccc1Br	i	i	i	i	i	nt	nt	nt	nt
Cc1ccc(CNc2ccc3c(c2)ncn3C(C)C)cc1	i	i	i	i	33*	352%*	i	i	80*
CCOC(=O)Cc1csc(NC(=O)c2ccc(Cl)s2)n1	i	i	i	i	31*	112%*	i	i	i
COc1ccnc(CSC(N)=Nc2ccc(F)cc2)c1	i	i	i	i	75*	383%*	i	i	75*
CC(=O)COc1cccc2ccc(/C=C/c3ccc(Br)s3)nc12	i	i	i	i	38*	163%*	i	i	49*
COc1ccc(OC(C)C(=O)NC(C)c2ccccc2)cc1 (configuration not stated)	i	i	i	i	i	nt	nt	nt	nt
c1ccc2c(c1)[nH]c1c(N3CCSCC3)ncnc12	nt	i	nt	i	32*	186%*	i	i	i
COCCNC(=O)C(c1ccc(O)cc1)N(Cc1cccs1)C(=O)CCC(=O)Nc1ccccn1 (configuration not stated)	i	i	i	i	i	nt	nt	nt	nt
Cc1nnc(SCC(=O)c2ccc(Br)cc2)s1	i	i	i	i	i	nt	nt	nt	nt
CCN1CCN(c2cc(SC(C)C)nc(-c3ccc(OC)cc3)n2)CC1	i	nt	i	nt	nt	nt	nt	nt	nt
CN(CC(=O)Nc1ccccc1Cl)C(=O)c1cc(-c2cccs2)nn1-c1ccccc1	i	i	i	i	i	nt	nt	nt	nt
CC(C)C(=O)Nc1ncc2c(n1)CC(c1cccs1)CC2=O (configuration not stated)	i	i	i	i	i	nt	nt	nt	nt
CCOc1ccc(CSC(=N)N)cc1Cl	i	i	i	i	33*	179%*	i	i	i
O=c1c2c(-c3ccccc3)csc2ncn1/N=C/c1cccc([N+](=O)[O-])c1O	i	i	i	i	71*	315%*	i	i	76*
COc1cccc(/C=N/n2c(N)c(S(=O)(=O)c3cccs3)c3nc4ccccc4nc32)c1OC	i	i	i	i	i	nt	nt	nt	nt
Clc1ccc2[nH]c3c(N4CCC5(CC4)OCCO5)ncnc3c2c1	i	i	i	i	42*	238%*	i	i	50*
COC(=O)c1cc(CSC(=N)N)ccc1OCCC(C)C	i	i	i	i	37*	200%*	i	i	i
c1ccc(CN2CCN(C3=Nc4cccc5cccc3c45)CC2)cc1	i	nt	i	nt	nt	nt	nt	nt	nt
Cc1oc2cc(O)ccc2c(=O)c1-c1nncn1-c1ccccc1	i	i	i	i	30*	i	i	i	i
